Source: PubChem BioAssay (several laboratories)
CXCR6 block = CXCR6 receptor inhibitors, primary screen, cell-based, beta-arrestin, luminescence, CHO-K1 PathHunter, 1536-well. C-X-C chemokine receptor type 6 (Homo sapiens), O00574. 360,000 compounds, 0.36% hits. inhibition, % at 20 µM; in the data active means inhibition above about 34%, passing the limit was not always enough;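 further: antagonist mode with CXCL16 agonist at 10 nM final; 0% = 10 nM CXCL16 with DMSO and 100% = unstimulated wells without agonist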
CCR6 antagonist = CCR6 receptor antagonists, primary screen, cell-based, CHO-K1, luminescence, beta-arrestin, uHTS. CHO-K1 CCR6 PathHunter beta-arrestin, CCL20-stimulated. inhibition, % at 20 µM. 340,000 compounds, 0.49% hits;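 active means compounds whose inhibition of the agonist-driven luminescence signal at 20 µM reaches about 50%, limit read from the data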;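 further: cells stimulated with CCL20 at 14 nM final; plate controls were DMSO with CCL20 for no effect and DMSO without agonist for full effect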
APJ agonist = agonists of human apelin receptor APJ, primary screen, CHO-K1 cells, PathHunter beta-arrestin, luminescence; activation, % at 20 µM; 0% DMSO wells, 100% apelin; 330,000 compounds, 0.11% hits;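 active means activation more than six SD over the plate average, tested at 20 µM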;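 further: 0% = DMSO alone and 100% = apelin-13 at 10 nM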
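Incubation: overnight seeding, 90 min compound at 25 °C, 1 h detection; test system: PathHunter CHO-K1 APJ (AGTRL-1) beta-arrestin reporter cells; amount: 1000 cells/well; doses: one dose, 20 µM compound, 1% DMSO; measured by: beta-gal luminescence; measure: agonist-driven arrestin binding to APJ; benchmarks: negative DMSO alone, positive Apelin-13 at 10 nM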
PfG6PD inh = PfG6PD enzyme inhibitors, primary screen, biochemical, fluorescence intensity, uHTS | AID 504690, 2011 | 350,000 compounds, 0.78% hits | inhibition, % at 20 µM | PfGluPho enzyme, NADPH resazurin-diaphorase fluorescence;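 active means inhibition reaching at least a set limit at 20 µM in the primary screen, cut at about 59% in these data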;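 further: 0% = DMSO wells with substrate and 100% = DMSO wells lacking glucose-6-phosphate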
B2AR ag = beta2AR agonists driving receptor internalization, primary screen, cell-based, FAP fluorogen, flow cytometry | Am2.2-beta2AR cells | response, % (test concentration not listed) | 340,000 compounds, 0.43% hits | AID 504454, 2011;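 active means response above a set limit, near 3 SD of response in nonfluorescent compounds, cut at about 42% in these data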
Target sequence (P07550 whole entry, looked up): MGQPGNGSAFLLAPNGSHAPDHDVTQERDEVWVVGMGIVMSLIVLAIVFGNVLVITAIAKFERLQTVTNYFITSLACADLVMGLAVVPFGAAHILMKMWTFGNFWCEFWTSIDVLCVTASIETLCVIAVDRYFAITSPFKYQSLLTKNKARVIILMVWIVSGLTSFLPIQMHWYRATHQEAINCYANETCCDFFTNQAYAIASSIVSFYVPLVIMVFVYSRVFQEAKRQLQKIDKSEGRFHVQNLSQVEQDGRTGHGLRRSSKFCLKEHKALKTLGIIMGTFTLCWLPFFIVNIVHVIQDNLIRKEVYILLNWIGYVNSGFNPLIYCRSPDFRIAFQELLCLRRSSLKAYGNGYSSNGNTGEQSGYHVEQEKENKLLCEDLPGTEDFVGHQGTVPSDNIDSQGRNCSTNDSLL
APJ antag = antagonists of human apelin receptor APJ, primary screen, CHO-K1 cells, beta-arrestin complementation, luminescence | P35414 | inhibition, % at 20 µM | 330,000 compounds, 0.32% hits | AID 2521, 2010;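 active means inhibition above about 40% at 20 µM, limit read from the data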;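 further: cells challenged with 10 nM apelin-13 agonist together with compound; plate controls were apelin-13 plus DMSO wells for no effect and DMSO wells lacking apelin-13 for full effect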
PfGluPho conf = PfG6PD inhibitors, hit retest, confirmation, biochemical, fluorescence intensity, single concentration. shares compounds with PfG6PD inh. recombinant PfGluPho, NADPH-diaphorase-resazurin fluorescence. inhibition, % at 20 µM. 2,400 compounds, 34% hits. AID 504753, 2011;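 active means inhibition of at least 50% at 20 µM in any single replicate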;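 further: 0% = DMSO with substrate and 100% = DMSO lacking glucose-6-phosphate substrate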
Diaphorase 10uM = diaphorase inhibitors and chemical oxidizers, confirmation, counter-screen for P. falciparum G6PD inhibitor project, biochemical, fluorescence intensity, 10 µM NADPH; shares compounds with PfG6PD inh; diaphorase-coupled resazurin reduction, NADPH 10 uM; inhibition, % at 20 µM; 820 compounds, 39% hits; AID 504862, 2011;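 active means average inhibition reaching 50% or more with the compound at 20 µM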;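 further: resorufin red fluorescence formed as diaphorase reduces resazurin using NADPH; 0% = DMSO with enzyme and 100% = DMSO without enzyme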
Diaphorase 30uM = diaphorase inhibitors and chemical oxidizers, confirmation, counter-screen for P. falciparum G6PD inhibitor project, biochemical, fluorescence intensity, 30 µM NADPH; shares compounds with PfG6PD inh; Diaphorase/resazurin coupled assay, resorufin fluorescence; inhibition, % at 20 µM; 820 compounds, 29% hits; AID 504863, 2011;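 active means inhibition averaging 50% or more, tested at 20 µM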;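 further: 0% = DMSO with enzyme and 100% = DMSO wells lacking diaphorase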
An asterisk follows results filed as active; . = no result shown. Most compounds without a hit are left out; they make up all but 1.7% or so of the library.

SMILES	CXCR6 block	CCR6 antagonist	APJ agonist	PfG6PD inh	B2AR ag	APJ antag	PfGluPho conf	others
Cc1ccc(NC(=O)Cn2sc3nc(C)cc(C)c3c2=O)c(Cl)c1	8	12	0	100*	-16	-14	76*	Diaphorase 10uM=-34;Diaphorase 30uM=-18
CCCn1cc(S(=O)(=O)CC(=O)Nc2ccc(OC)cc2OC)c2ccccc21	-11	-11	4	67*	-11	-29	68*	Diaphorase 10uM=42;Diaphorase 30uM=33
CC1(C)CC(=O)C=C(c2n[nH]nc2C2=CCCCC2)C1	-2	.	.	-3	.	.	.
CC1=CC(=NOC(=O)/C=C/c2ccccc2)C=C(C)C1=O	22	11	2	75*	12	-10	61*	Diaphorase 10uM=28;Diaphorase 30uM=27
CCCCNC1=CC(=O)C(NCCCC)=CC1=O	-1	19	.	62*	-12	.	-3
O=C1C=C(N(CCO)Cc2ccccc2)c2ccccc2C1=O	2	0	.	71*	20	.	46
CCc1cc(-c2n[nH]c(CCC(=O)O)c2-c2nc3ccccc3n2C)c(O)cc1O	-1	4	-2	25	-8	-13	.
Cc1cc(=O)[nH]c(N/N=C/c2c(C)nn(-c3ccccc3)c2Cl)n1	-19	6	0	86*	-6	6	78*	Diaphorase 10uM=-14;Diaphorase 30uM=-11
COc1ccc(C(=O)Nc2nc(-c3ccc([N+](=O)[O-])cc3)c(-c3ccccc3)s2)cc1	35	43	-6	3	8	13	.
OCc1ccccc1N=c1ssnc1Cl	.	.	2	.	.	13	.
CSCCC1NC(=O)N(CC(=O)N2N=C(c3ccc(Cl)cc3)CC2c2ccco2)C1=O (stereo unspecified)	8	1	-1	13	1	1	.
O=C(NCCc1ccccc1)C(=O)NC1CCCCC1	4	5	3	-1	-1	4	.
O=C(CSc1n[nH]c(=O)n1C1CC1)Nc1ccccc1	-4	-9	2	8	-6	6	.
NC(=O)c1cc(S(=O)(=O)Nc2cccc(Cl)c2)cs1	-3	16	-1	-9	-7	-2	.
Clc1ccc2nc(-c3ccc(Br)s3)cn2c1	-11	12	-1	80*	-7	-9	51*	Diaphorase 10uM=38;Diaphorase 30uM=42
CCN(CC(=O)Nc1ccccc1C(F)(F)F)C(=O)c1ccc2[nH]c3c(c2c1)CC(C)CC3 (stereo unspecified)	-8	20	0	90*	3	-8	37
CC(C)N1CCN(S(=O)(=O)c2ccccc2)c2ccccc21	17	15	.	95*	4	.	38
O=C(NCCCN1CCOCC1)c1ccc(Br)s1	-1	3	-2	-9	4	-3	.
Cn1c(CSc2nc3ccccc3n2C)nc2ccccc21	2	10	0	78*	-6	1	45
Cc1ccnc(NS(=O)(=O)c2ccc(NC(=O)C3CCCCC3)cc2)n1	-2	6	4	-9	-2	7	.
COc1cc(C)ccc1OCc1cc(C(=O)NC(c2ccccn2)C(F)(F)F)no1 (stereo unspecified)	0	.	.	7	.	.	.
Brc1cccc(Nc2nc(-c3cccnc3)cs2)c1	-12	-7	-2	60*	-6	-23	-14
CCOc1ccc(Cl)cc1/C=N/NC(=O)c1ccccc1	9	2	2	40	-8	6	.
O=C(O)C(Cc1ccccc1)N1C(=O)C=CC1=O (stereo unspecified)	-9	.	.	90*	.	.	85*	Diaphorase 10uM=18;Diaphorase 30uM=2
O=C(CSc1ccc(-c2cccnc2)nn1)Nc1ccc(F)cc1	0	12	9	-2	-2	-1	.
SMILES	CXCR6 block	CCR6 antagonist	APJ agonist	PfG6PD inh	B2AR ag	APJ antag	PfGluPho conf	others
O=C(CN1CCN(C(=O)CNC(=O)c2ccc(N3CCCC3=O)cc2)CC1)Nc1cccc(F)c1	-2	.	.	-27	.	.	.
CCOc1ccc(-c2c(=O)n(O)c3ccccc3[n+]2[O-])cc1	3	9	0	61*	9	-2	17
CC(C)NC(=O)C1(C)CCN1Cc1ccc(C(F)(F)F)cc1 (stereo unspecified)	4	.	.	.	.	.	.
CC(C)c1ccc(/C=C/C(=O)Nc2nc3ccc([N+](=O)[O-])cc3s2)cc1	3	12	-1	-1	7	24	.
C=CCn1c(CNC(=O)c2cccs2)nnc1SCC(=O)Nc1ccc(C(=O)O)cc1	0	2	-2	0	-1	-2	.
CC(=O)OCC(=O)C1(O)CCC2C3CC(C)C4=CC(=O)C=CC4(C)C3=CCC21C (stereo unspecified)	-3	6	.	61*	1	.	40
COC(=O)C1CCN(C(=O)COC(=O)c2cc(-c3ccccc3)nc3ccc(OC)cc23)CC1	8	20	-1	20	17	14	.
COc1cc(C(=S)N2CCCC2)cc(Cl)c1OCC(=O)Nc1ccc(C)cc1C	7	23	-4	64*	9	19	-1
Cc1nn(-c2ccccc2)c(Cl)c1/C=N/Nc1nc2ccccc2[nH]1	3	4	-1	17	-3	-2	.
N#CC(C#N)c1ccnc2ccccc12	-10	.	.	-5	.	.	.
CN(C(=O)c1nn(C)c2c1CSc1ccccc1-2)c1ccc(F)cc1	5	1	-1	11	-18	1	.
O=C(CN1CCN(c2ccc(O)cc2)CC1)N1CCc2ccccc21	-2	9	2	63*	-16	-13	20
CC1NC(=O)c2cc3ccccc3cc2-n2c1nc1ccc(F)cc1c2=O (stereo unspecified)	4	.	.	-1	.	.	.
C/C(=N\Nc1ccc([N+](=O)[O-])cc1)c1cccc(N)c1	17	36	-10	111*	2	28	41
COc1ccc(C(=O)Nc2sc3c(c2C(=O)O)CC(C)(C)OC3)cc1	-9	-5	-5	91*	1	14	48*	Diaphorase 10uM=40;Diaphorase 30uM=45
